Bioassay records (PubChem BioAssay)
HTRA1 inhibitor: HTRA1 serine protease inhibitors, primary screen, biochemical, fluorescence polarization, HTS. recombinant HTRA1, FP-rhodamine activity-based probe. inhibition, % at 5.96 µM. 340,000 tested, 0.5% active. AID 504803, 2011; in the data active = inhibition above about 36%;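 note: 0% = enzyme with DMSO and 100% = wells lacking enzyme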
Target sequence (Q92743 whole entry, looked up): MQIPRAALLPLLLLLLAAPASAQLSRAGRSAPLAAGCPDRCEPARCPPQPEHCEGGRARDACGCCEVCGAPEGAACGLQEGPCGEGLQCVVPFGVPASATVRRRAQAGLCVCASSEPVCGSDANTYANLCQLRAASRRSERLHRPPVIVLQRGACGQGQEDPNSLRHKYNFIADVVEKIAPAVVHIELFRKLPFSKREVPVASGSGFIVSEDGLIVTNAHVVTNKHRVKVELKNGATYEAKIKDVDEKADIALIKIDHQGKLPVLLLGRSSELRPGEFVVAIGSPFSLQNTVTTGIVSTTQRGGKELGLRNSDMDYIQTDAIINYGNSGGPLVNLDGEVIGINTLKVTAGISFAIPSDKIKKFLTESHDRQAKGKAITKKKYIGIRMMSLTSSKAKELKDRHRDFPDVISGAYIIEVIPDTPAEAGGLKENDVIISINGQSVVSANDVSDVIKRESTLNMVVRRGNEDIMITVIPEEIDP
ABHD4 inh: ABHD4 inhibitors, primary screen, biochemical, fluorescence polarization, mouse; purified mABHD4, FP-Rh probe fluorescence polarization; inhibition, % at 8.92 µM; 370,000 tested, 0.54% active; AID 720543, 2013;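 active = inhibition exceeding the mean over every tested compound plus 3 SD, cut at about 30% in these data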;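 note: 0% = plate median of compound wells and 100% = S159A mutant with DMSO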
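Test system: mouse ABHD4 enzyme, wild type. Reagent: FP-Rh fluorescent activity-based probe, added after compound pre-incubation. Timing: pre-incubation 45 min, probe exposure 60 min, at 25 °C. Technique: FP readout, ex 525 nm / em 598 nm. Benchmarks: high control S159A mutant with DMSO, low control median of compound wells.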
SIAE inh: human SIAE inhibitors, primary screen, biochemical, fluorescence polarization, FP-Rh probe, 1536-well HTS | Sialate O-acetylesterase (Homo sapiens), Q9HAT2 | SIAE FP-Rh probe binding | inhibition, % at 9.66 µM | 370,000 tested, 0.69% active | AID 1053197, 2014;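 active = inhibition above a cutoff: mean of compounds within the control limits plus 3 SD of those, cut at about 17% in these data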;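 note: 0% = plate median of compound wells and 100% = probe without SIAE protein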
TCR CD3 inh: inhibitors of human TCR-CD3 interaction, primary screen, biochemical, fluorescence, TAMRA-labeled TCR probe | inhibition, % at 9.4 µM | T-cell receptor (TCR) | 360,000 tested, 0.37% active; in the data active = inhibition above about 19%;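 note: recombinant mutant TCR 2C K166C tagged with TAMRA read by polarization; 0% = receptor in buffer alone and 100% = receptor with positive control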
pPAFAH FP inh: pPAFAH enzyme inhibitors, primary screen, biochemical, fluorescence polarization, human. Platelet-activating factor acetylhydrolase (Homo sapiens), Q13093. recombinant pPAFAH, FP-rhodamine probe fluorescence polarization. inhibition, % at 3.39 µM. 330,000 tested, 1.5% active. AID 463082, 2010;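 active = inhibition above the mean inhibition across the screen plus 3 SD, cut at about 25% in these data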;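 note: inhibitors block binding of the rhodamine activity-based probe so polarization drops; 0% = enzyme with DMSO and 100% = wells lacking pPAFAH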
HTRA1 conf: HTRA1 protease inhibitors, retest, confirmation, biochemical, fluorescence polarization. shares compounds with HTRA1 inhibitor. recombinant HTRA1, FP-rhodamine activity-based probe. inhibition, % at 5.96 µM. 1,600 tested, 66% active. AID 540248, 2011;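 active = mean inhibition over three repeats above a set limit taken from the earlier primary screen, cut at about 37% in these data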;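 note: 0% = HTRA1 with DMSO and 100% = wells lacking HTRA1; inhibitors block probe binding so polarization drops and inhibition rises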
The depositor's hits bear a star; / = no result shown. This is a sample that favours compounds with a hit; in the whole collection about 2.3% have one here.

SMILES	HTRA1 inhibitor	ABHD4 inh	SIAE inh	TCR CD3 inh	pPAFAH FP inh	HTRA1 conf
Cc1cccc(NC2=C/C(=N/S(=O)(=O)c3cccs3)c3ccccc3C2=O)c1	8.9	13.2	16.3	3.2	21.9	/
Nc1cccc(Nc2nc(OC(C(F)(F)F)C(F)(F)F)nc(OC(C(F)(F)F)C(F)(F)F)n2)c1	37.8*	-15.1	0.4	-1.0	19.5	12.4
CCn1c(CSc2nnc3ccccn23)nc2cc(C(=O)O)ccc21	36.6*	40.0*	53.7*	66.7*	25.8*	79.2*
CCC(=O)N(Cc1ccccc1)c1ccccc1C(=O)Nc1cc(OC)ccc1OC	/	2.8	-8.1	/	/	/
CCn1cc(/C=N\NC(=O)c2ccc3c(c2)c(C)c(C)n3Cc2ccccc2)c(C)n1	-21.8	-16.7	0.6	0.3	11.1	/
COc1ccc(C)cc1Nc1nc(-c2c[nH]c3ccccc23)cs1	42.9*	5.0	8.4	-0.7	3.2	12.4
COc1ccc(NC(=O)C(c2ccccc2F)n2c(=O)c(-c3cc4ccccc4[nH]3)nc3ccccc32)cc1 (stereo not drawn)	/	-38.4	-29.5	2.3	/	/
CC1=C(C(=O)N2CCOCC2)CC(CC(=O)NCCCN(C)C)C(=O)N1CCCN1CCCC1=O (stereo not drawn)	/	-1.7	-12.6	1.9	/	/
CCOc1ccc(CNc2ccc(N3CCCC3)cc2)cc1	57.8*	/	/	/	32.9*	9.2
Brc1ccc2nc(C3CCCCC3)c(Cc3ccsc3)n2c1	/	0.1	2.6	5.8	/	/
Cc1cc2ccccc2n1CCNC(=O)c1ccc(Br)o1	56.9*	14.7	7.9	17.9	9.7	20.2
O=C(CCc1ccccc1)N[C@H]1[C@H](OC(=O)c2ccc3ccccc3n2)CCC[C@@]12C(=O)N(Cc1ccccc1)c1ccccc12	/	-10.8	-15.5	/	/	/
CCn1c(C)nc2cc(C(=O)N/N=C(\C)c3ccc(OC)cc3O)ccc21	40.0*	8.8	-1.2	-0.9	/	34.1
CCN1c2ccccc2N(C)C1(C)c1ccccc1 (stereo not drawn)	41.5*	/	/	/	9.6	8.3
Cc1cc2cc(CNC(=S)NC3CCCCC3)ccc2n1C	40.5*	5.7	-0.3	-8.7	3.8	-6.5
CCOc1ccc(OCCCC(=O)Nc2nc3ccccc3[nH]2)cc1	-0.2	2.0	0.8	1.4	-1.0	/
C=CCN1CCc2c(cc(O)c(O)c2Cl)C(c2ccccc2)C1 (stereo not drawn)	42.6*	13.6	-1.3	-1.9	2.1	69.8*
CCOc1cc(CNc2ccc(N3CCCCC3)cc2)cc(Br)c1OCC(=O)NC(C)(C)C	45.2*	28.3	16.8	3.3	2.0	3.0
CCOC(=O)[C@]12CCCCC/C=C\1N(CCc1ccc(Cl)cc1)C(=O)[C@H]2CC(=O)NCc1ccccc1	/	-11.4	1.2	/	/	/
O=C(Nc1ccccc1)Nc1nc2ncccn2c1-c1ccc(F)c(F)c1	/	-4.5	3.2	/	/	/
CCn1c(C)nc2cc(C(=O)NNC(=S)Nc3ccccc3)ccc21	1.9	-0.4	-0.4	10.6	11.7	/
CCCSC1=N/C(=C\c2ccc3c(c2)OCO3)C(=O)S1	-12.0	2.8	4.0	4.7	3.5	/
CCCCCCc1cc2cc(C(=O)OCC)c(=O)oc2cc1O	-5.4	-7.7	-3.3	-3.7	-1.0	/
Cc1ccccc1NC(=S)NCc1ccc2c(c1)cc(C)n2C	0.3	16.1	10.6	6.1	5.9	/
Cc1cccc(NC2=Nc3ccccc3N3C2=Nc2c(c(C)nn2-c2ccccc2)C3c2ccc(O)c(O)c2)c1 (stereo not drawn)	55.3*	-8.5	-17.1	5.2	-1.4	56.2*
SMILES	HTRA1 inhibitor	ABHD4 inh	SIAE inh	TCR CD3 inh	pPAFAH FP inh	HTRA1 conf
Nc1ccc(S(=O)(=O)N2CCc3ccccc32)cc1	-3.5	-3.7	3.2	8.7	8.6	/
C[C@@H]1COc2cc(Br)ccc2S(=O)(=O)N1Cc1cn(Cc2ccccc2)nn1	/	0.7	3.2	/	/	/
CN1CCN(c2ccc3c(c2)OC[C@@H](Cc2ccccc2)NS3(=O)=O)CC1	/	6.2	9.1	2.4	/	/
CCN(CC)C(=O)CC[C@H]1CC[C@]2(CCCN(c3ccccc3)C2)O1	/	-5.4	-0.1	/	/	/
Cc1ccc(-c2nn(-c3ccccc3)cc2C(=O)N2CCOCC2)cc1	36.2*	-1.4	4.7	7.4	4.4	-5.2
CC(C)NC(=O)N1Cc2cc(C(=O)NC3CCCC3)nc(-c3cccc(-c4cccnc4)c3)c2[C@H]1CCO	/	1.4	6.8	3.5	/	/
c1ccc2c(c1)NCC1CCCN21 (stereo not drawn)	43.7*	21.9	11.6	0.9	12.0	18.4
Cc1sc2ncnc(N/N=C/c3ccccc3O)c2c1C	59.7*	21.6	2.8	-1.5	7.1	60.6*
O=C(CSc1nc2ccccc2o1)NCC1CCCO1 (stereo not drawn)	55.1*	-9.8	5.1	-12.4	1.6	12.8
CCC1=NN(C(=O)c2cccc(Br)c2)C(O)(c2ccc(Br)cc2)C1 (stereo not drawn)	74.7*	-5.8	1.1	1.5	18.9	68.4*
O=c1nc(/C=C/c2ccc(O)c(O)c2)oc2ccccc12	72.2*	/	/	/	/	76.0*
Cc1ccc2nc(NNC(=O)c3ccc(S(=O)(=O)N4CCc5ccccc5C4)cc3)sc2c1	48.9*	-1.3	-6.5	-3.8	19.0	26.0
CC1CN(c2ncnc3c2c(-c2ccccc2)cn3-c2ccc(F)cc2)CC(C)O1 (stereo not drawn)	-18.4	-2.6	-0.2	0.5	-0.1	/
CCCC(=O)NC(c1ccco1)c1cc([N+](=O)[O-])c2cccnc2c1O (stereo not drawn)	50.5*	19.0	0.1	6.1	29.7*	65.8*
Cc1ccc(-c2nnc(SCC(=O)NNC(=S)Nc3ccccc3)n2C2CCCCC2)cc1	/	16.8	6.6	/	/	/
CCCn1c(Nc2nc3ccccc3n2C)nc2ccccc21	39.3*	28.1	5.1	-5.9	7.2	46.9*
Nn1c(SCc2cccc3ccccc23)nnc1-c1cc(-c2ccc(F)cc2)n[nH]1	/	0.9	-0.9	/	/	/
CCN(CC)c1cccc(OC2=NS(=O)(=O)c3ccccc32)c1	46.2*	87.6*	30.6*	52.8*	24.9*	14.6
CC(C)c1ccc2c(c1)C1(NN=C(c3ccccc3)S1)C(=O)N2 (stereo not drawn)	45.8*	5.3	4.5	-1.3	6.5	65.7*
O=C(NCc1cccnc1)/C(=C/c1ccc(-c2cccc(Cl)c2)o1)S(=O)(=O)c1ccccc1	-12.6	6.4	-0.4	2.3	16.5	/
Oc1ccc(N=Cc2ccc(O)c(O)c2)cc1	57.4*	/	/	/	33.6*	51.7*
CCOC(=O)C1(C)CCCN(C(=O)c2cccc(C#N)c2)C1 (stereo not drawn)	/	3.1	8.6	0.5	/	/
